Compound activity deposited in PubChem by Johns Hopkins Ion Channel Center.
Kir21 inh = blocks the mouse Kir2.1 inward-rectifier potassium channel | P35561 | HEK293-Kir2.1, FluxOR thallium flux fluorescence; hits give low values | B-score at 10 µM | 310,000 compounds, 0.85% hits | AID 1672;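 active = fluorescence ratio B-score at or below minus 3 SD of library scores, with starting-brightness B-score within 2 SD, cut at about -4.2 in these data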;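 also: channel flux triggered by added potassium and thallium sulfate stimulus; B-score of peak minus minimum fluorescence over baseline after thallium stimulus; more negative B-score means stronger Kir2.1 block with less thallium influx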
TRPC4 potent = TRPC4 (mouse) allosteric potentiation. HEK293 TRPC4beta/mu-opioid, DAMGO EC20, Fluo-4 Ca2+ flux; hits give high values. 310,000 compounds, 0.42% hits. B-score at 10 µM;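 active = B-score of calcium response area above 5 SD of library B-scores, with initial fluorescence ratio within 5 SD of library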;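 also: B-score of integrated fluorescence ratio over time as area under calcium response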
Target sequence (Q9QUQ5 whole entry, looked up): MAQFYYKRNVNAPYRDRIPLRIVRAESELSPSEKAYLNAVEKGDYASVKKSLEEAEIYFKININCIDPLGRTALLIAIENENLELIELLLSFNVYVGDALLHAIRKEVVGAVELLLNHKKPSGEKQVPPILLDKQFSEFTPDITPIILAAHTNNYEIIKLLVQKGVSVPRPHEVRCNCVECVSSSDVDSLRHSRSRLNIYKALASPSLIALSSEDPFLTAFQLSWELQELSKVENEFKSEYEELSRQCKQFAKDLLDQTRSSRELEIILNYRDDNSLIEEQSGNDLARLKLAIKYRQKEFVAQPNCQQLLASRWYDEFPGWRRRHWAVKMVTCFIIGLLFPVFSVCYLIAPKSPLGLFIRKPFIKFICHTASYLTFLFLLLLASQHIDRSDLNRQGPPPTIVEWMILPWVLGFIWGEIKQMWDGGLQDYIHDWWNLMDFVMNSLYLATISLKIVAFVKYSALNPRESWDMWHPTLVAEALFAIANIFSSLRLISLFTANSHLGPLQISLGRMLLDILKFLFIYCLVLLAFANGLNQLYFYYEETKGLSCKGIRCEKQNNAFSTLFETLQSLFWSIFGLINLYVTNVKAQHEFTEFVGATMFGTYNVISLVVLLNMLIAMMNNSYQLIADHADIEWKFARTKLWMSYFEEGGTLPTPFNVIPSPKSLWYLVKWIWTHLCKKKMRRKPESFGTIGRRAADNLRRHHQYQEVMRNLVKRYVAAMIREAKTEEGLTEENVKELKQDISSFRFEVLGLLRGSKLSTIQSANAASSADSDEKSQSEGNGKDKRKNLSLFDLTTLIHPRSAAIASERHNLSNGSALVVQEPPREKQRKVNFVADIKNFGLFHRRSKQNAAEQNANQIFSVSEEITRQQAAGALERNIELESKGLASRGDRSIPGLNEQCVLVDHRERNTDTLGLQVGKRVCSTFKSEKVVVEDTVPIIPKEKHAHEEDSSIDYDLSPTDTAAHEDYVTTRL
TRPC4 block = TRPC4 (mouse) channel inhibition; AID 2247; 300,000 compounds, 0.39% hits; B-score at 10 µM; Q9QUQ5; HEK293 TRPC4beta/mu-opioid, DAMGO-evoked Fluo4 calcium flux; hits give low values;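 active = B-score over 3 SD under the library average, no early fluorescence shift, positive overall ratio signal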
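Assay system: HEK293 cells with stable TRPC4beta plus mu-opioid receptor expression. Dosing: single dose. Measured by: Fluo4 Ca2+ flux fluorescence. Also added: DAMGO in two steps, submaximal then maximal. Read-out: B score from integrated Fluo4 fluorescence ratio.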
TRPC6 inh = blocks the mouse TRPC6 cation channel; HEK293-TRPC6, membrane potential dye, ACh-evoked depolarization; hits give low values; B-score at 10 µM; 310,000 compounds, 1.1% hits; AID 2553;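 active = B-score under library mean minus 3 SD, initial fluorescence not abnormally high, positive integrated signal ratio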;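 also: B-score derived from integrated fluorescence ratio over the kinetic read; more negative B-score means stronger inhibition of depolarization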
TRPC6 activator = activators of mouse TRPC6 channel; Q61143; HEK293-TRPC6 membrane potential dye fluorescence; hits give high values; B-score at 10 µM; 310,000 compounds, 0.13% hits;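 active = B-score of the integrated fluorescence ratio above library mean plus 3 SD, and starting fluorescence ratio within library mean plus 5 SD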;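 also: higher score means more depolarization so channel activation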
TRPC4 agonist = opens the mouse TRPC4 cation channel. HEK293 TRPC4beta/mu-opioid, Fluo4 calcium fluorescence; hits give high values. 310,000 compounds, 0.49% hits. B-score at 10 µM. Q9QUQ5;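 active = B-score above 5 SD of library B-scores, and initial fluorescence ratio not above library mean plus 5 SD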;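 also: positive B-score marks a calcium rise read as TRPC4 activation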
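Test system: HEK293 cells stably co-expressing mouse TRPC4beta and mu-opioid receptor | Schedule: Fluo4 dye loading 45 min at room temperature, 110 s recording | Measured by: Kinetic Fluo4 calcium fluorescence, 5 s baseline at 1 Hz | Evaluation: B score of integrated ratio | Controls: Buffer (low) and maximal DAMGO (high)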
* hit, by the source's call; i = inactive. In the library only some 2.9% were active in any assay of this set; here they are far more common.

SMILES | Kir21 inh | TRPC4 potent | TRPC4 block | TRPC6 inh | TRPC6 activator | TRPC4 agonist
CCOc1ccc(NS(=O)(=O)c2ccc(C(=O)NCc3ccncc3)cc2)cc1 | -0.48 | i | i | i | i | i
Cc1ccc(OCCn2ccnc2)c([N+](=O)[O-])c1 | 0 | i | i | i | i | i
Cn1c(N2CCC(C(N)=O)CC2)nc2c1c(=O)n(Cc1ccc(Br)cc1)c(=O)n2C | 0.14 | 15* | i | i | i | i
CC1CN(C)C(C)c2c1oc1ccc([N+](=O)[O-])cc21 (stereo not given) | 0.01 | i | i | i | i | 115*
CCOc1ccccc1-n1c(SCC(=O)Nc2nccs2)nnc1-c1ccoc1C | 0.53 | i | -6* | i | i | i
c1ccc2nc3c(cc2c1)CCCCC3 | 1.97 | i | i | i | i | i
Cc1ccc(-c2cnc(-c3ccccc3C(=O)O)o2)cc1 | 2.67 | i | i | i | i | i
COc1cc(/C=C(/C(=O)c2cccs2)c2nc3ccccc3[nH]2)ccc1O | -4.41* | i | i | i | i | i
NC(N)=NCCCC(NC(=O)c1ccccc1)C(=O)Nc1ccc([N+](=O)[O-])cc1 (stereo not given) | -1.29 | i | i | i | i | 123*
CCOC(=O)c1c(NC(=O)C2CC(Cl)=CCC2C(=O)O)sc2c1CCCCC2 (stereo not given) | 0.49 | i | -6* | i | i | i
CCc1cc(=O)oc2c3c(cc(OCC(=O)NCCCOC)c12)OC(C)(C)CC3 | 0.3 | i | i | i | i | i
O=C1/C(=C/c2ccc([N+](=O)[O-])cc2)C=C(c2ccccc2)N1c1ccc(O)cc1 | 1.48 | i | i | -5.2* | i | i
Cc1ccc2cc(CN(CCN3CCOCC3)C(=O)NCc3ccccc3)c(=O)[nH]c2c1C | -0.6 | i | i | i | i | i
COc1ccc(C(=O)NCC(c2ccc3c(c2)OCO3)N2CCN(c3ccc(OC)cc3)CC2)cc1 (stereo not given) | 0.59 | i | i | i | i | i
O=C(CNC(=O)Cc1cccc2ccccc12)NCc1ccc(F)cc1 | -5.2* | i | i | i | i | i
Cc1c(OCC(=O)NC2CC(C)(C)NC(C)(C)C2)ccc2c1oc(=O)c1ccccc12 | -2.11 | i | i | i | i | i
CCCN(CCC)CCCNC(=O)c1ccc(CS(=O)(=O)c2c(Cl)cccc2Cl)o1 | 2.5 | i | i | i | i | 79*
CCn1c(=O)c2cc(C(=O)N(C)c3cc(C)ccc3OC)sc2c2ccccc21 | -0.93 | i | -6* | i | i | i
CC(C)(C)C1CCC(=O)N(CCOc2ccccc2)CC1 (stereo not given) | -5.63* | i | i | i | i | i
Cn1c(-c2ccc(F)cc2)cnc1NCc1ccc(C#N)cc1 | -0.71 | i | i | i | i | i
Cc1cc(OCCCCCN2CCCC2)ccc1Cl | -0.13 | i | i | i | i | i
CCc1ccc(CNC(=O)c2ccc(OC3CCN(C(C)=O)CC3)c(OC)c2)nc1 | -1.46 | i | i | i | i | i
COc1ccc(C(=O)NCc2nnc(SCC(=O)N3CCCC3)o2)cc1OC | -0.02 | i | i | i | i | i
CCCCCCCCCCC(=O)Nc1cccnc1 | -1.09 | i | i | i | i | i
O=S(=O)(c1ccc(Cl)cc1)N1CCCc2ccccc21 | -4.57* | i | i | i | i | i
C=CCOc1ccccc1CN1CCCCCC1 | -0.12 | i | i | i | i | i
Cc1cccc(NC(=O)CSCC(=O)Nc2ccccc2N2CCCC2)c1 | -4.27* | i | i | i | i | i
O=[N+]([O-])c1ccc(/C=N/Nc2nc(N3CCCCCC3)nc(N3CCCCCC3)n2)o1 | -0.94 | 32* | i | i | i | i
